According to publication PMC6896334 (Cell reports, 2019):

Columns and labels:
[1] = biological target: T1, NanoLuc luciferase ID1 fusion protein (Homo sapiens, UniProt P41134); assay: NanoBRET target engagement assay in permeabilized 293T cells; format: binding; settings: 2 μM AGX51 tracer, 0–60 μM competitor, 50 μg/mL digitonin
T1 sequence (P41134 1-155): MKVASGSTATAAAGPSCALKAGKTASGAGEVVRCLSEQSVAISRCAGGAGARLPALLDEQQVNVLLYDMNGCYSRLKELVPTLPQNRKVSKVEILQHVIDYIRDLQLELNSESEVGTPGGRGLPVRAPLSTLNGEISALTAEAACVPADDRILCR
How it was run: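 293T cells transfected with an N-terminal NanoLuc–ID1 fusion construct and plated 24 h later. Cells received 2 µM fluorescent tracer plus 0–60 µM competitor, then were permeabilised with digitonin (50 µg/mL). NanoBRET Nano-Glo substrate was added and the BRET ratio read, following the kit protocol for intracellular target engagement.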

[2] = 14-day toxicity study, i.p. dosing; format: in vivo, mouse; settings: mice, 60 mg/kg i.p. bid, 14 days
How it was run: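 Mice given the test compound or vehicle (70% DMSO in water) i.p. at 60 mg/kg twice daily for 14 consecutive days. They were sacrificed 24 h after the last dose for gross and complete necropsy and clinical pathology. Clinical chemistry covered BUN, creatinine, ALP, ALT, AST, GGT, bilirubin, total protein, albumin, globulin, phosphorus, glucose, cholesterol, calcium, sodium, potassium and chloride.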

[3] = tested on: HUVECs; assay: HUVEC scratch assay; format: cell-based, human; settings: 0–40 μM, 24 h
How it was run: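 HUVECs grown on 0.1% fibronectin-coated wells to confluence over 24 h. They were then serum-starved for 4 h in endothelial basal medium and scratched with a pipette tip to create a cell-free zone before exposure to the test compound.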

[4] = tested on: E protein binding; assay: EMSA on whole cell lysates from HCT116 cells; format: cell-based, human; settings: HCT116, 40 μM, 24 h
[5] = Concentration of AGX51 in the eyes after i.p. dosing; format: in vivo, mouse
How it was run: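 Test compound given i.p. at 30 mg/kg. Eyes were dissected at time points over 24 h, extracted, and compound content per eye measured by mass spectrometry.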

[6] = tested on: 4T1 cells; assay: 4T1 cell-based IC50; settings: Mus musculus, 4T1, 24 h
How it was run: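 4T1 cells exposed to 0–20 µM test compound for 24 h. Whole-cell lysates were immunoblotted for Id1. Band intensities were read on 700/800 nm infrared channels, blank-subtracted and normalised to tubulin, and IC50 was taken from these blots.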

[7] = biological target: T2, E47 (Homo sapiens, UniProt P15923); assay: Circular dichroism; format: binding; settings: AGX51 0, 10, 20, 50 μM
T2 sequence (P15923 1-651 isoform P15923-2): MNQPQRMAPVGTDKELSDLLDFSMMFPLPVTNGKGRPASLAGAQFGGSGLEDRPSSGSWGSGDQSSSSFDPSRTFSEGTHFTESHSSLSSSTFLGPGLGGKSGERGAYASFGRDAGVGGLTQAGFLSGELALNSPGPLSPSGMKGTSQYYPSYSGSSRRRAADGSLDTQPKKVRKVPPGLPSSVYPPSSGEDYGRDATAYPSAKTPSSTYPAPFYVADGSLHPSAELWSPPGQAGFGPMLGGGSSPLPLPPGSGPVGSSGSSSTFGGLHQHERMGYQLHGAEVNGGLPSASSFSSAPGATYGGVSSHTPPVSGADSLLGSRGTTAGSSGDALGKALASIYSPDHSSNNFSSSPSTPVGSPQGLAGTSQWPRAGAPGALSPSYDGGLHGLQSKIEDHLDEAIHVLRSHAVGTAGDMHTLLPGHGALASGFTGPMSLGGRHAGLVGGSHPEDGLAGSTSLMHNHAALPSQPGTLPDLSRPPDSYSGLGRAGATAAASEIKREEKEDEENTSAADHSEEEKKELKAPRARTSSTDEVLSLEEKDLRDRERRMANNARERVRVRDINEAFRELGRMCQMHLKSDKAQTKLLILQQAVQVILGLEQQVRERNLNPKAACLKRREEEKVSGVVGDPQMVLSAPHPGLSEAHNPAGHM

[8] = biological target: T3, Id3 (Mus musculus, UniProt P41133); assay: Circular dichroism; format: binding
T3 sequence (P41133 1-119): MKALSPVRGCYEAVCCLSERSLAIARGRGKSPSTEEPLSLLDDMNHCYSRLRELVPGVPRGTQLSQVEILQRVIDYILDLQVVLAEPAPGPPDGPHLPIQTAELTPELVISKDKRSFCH

[9] = tested on: Cyclin D1; assay: Western blot for Cyclin D1 in HCT116 cells; format: cell-based, human; settings: HCT116, 40 μM, 0-48 hours
[10] = tested on: HCT116 cells; assay: HCT116 cell viability; format: cell-based, human
How it was run: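 MTT viability: cells seeded at 5000/well and left overnight, then exposed to the test compound for 24 h. MTT (5 mg/mL) was added for 4 h, medium removed and formazan dissolved in DMSO. Absorbance was read at 570 nm.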

[11] = tested on: HUVECs; assay: HUVEC cell cycle analysis; format: cell-based, human; settings: 20 μM, 24 h
How it was run: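 Cells exposed to test compound or DMSO, then trypsinised, PBS-washed and fixed in 70% ethanol at −20°C. After centrifugation and PBS wash, cells were stained in PI/RNase buffer for 15 min at room temperature. DNA content was analysed by flow cytometry.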

[12] = tested on: HUVECs; assay: HUVEC cell branching assay on matrigel; format: cell-based, human; settings: 0–40 μM, 18–20 h on matrigel, vs vehicle, p < 0.05
How it was run: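 HUVECs (80,000 per well) in EGM-2 containing the test compound at the indicated concentration were plated on Matrigel pre-solidified for 30 min at 37°C. After 18–20 h, media was removed and wells were fixed in 10% buffered formalin for 15 min. Tubes were imaged by inverted microscope at 10x. Nodes, junctions, meshes and total branching length were scored by Angiogenesis Analyzer, n = 4 per concentration, Wilcoxon test.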

[13] = biological target: T4, Id1 crystals (Mus musculus, UniProt P20067); assay: Exposure of Id1 crystals to compound; settings: DMSO alone had no such effect
T4 sequence (P20067 51-104): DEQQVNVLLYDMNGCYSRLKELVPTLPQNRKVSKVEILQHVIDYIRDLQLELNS
How it was run: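 Mouse Id1 (residues 51–104) crystals grown by hanging-drop vapour diffusion at 4°C. Protein at 2.8 mg/mL (20 mM Tris pH 8.0, 0.25 M NaCl, 5 mM DTT) was mixed 1:1 with reservoir of 0.1 M sodium citrate pH 6.5, 0.2 M magnesium acetate and 10% PEG8000.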

In the case of `CCC(=O)N(CCC(c1ccc2c(c1)OCO2)c1ccccc1OC)Cc1ccccc1` (stereo not drawn) [AGX51, N-(3-(benzo[d][1,3]dioxol-5-yl)-3-(2-methoxyphenyl)propyl)-N-benzylpropionamide], the “competition with the AGX51 tracer (BRET ratio)” value [1] is reported as “able to compete the AGX51 tracer”, the “clinical chemistry parameters and hematology” value [2] is reported as “within normal limits” and the “gross necropsy and histopathological evaluation of all major organs” value [2] is reported as “No abnormal findings”. For the same compound, the mortality or morbidity [2] was “no mortality or morbidity was observed”, the weight loss [2] was “no significant weight loss” and the “HUVEC migration after scratch” value [3] was “significantly impaired HUVEC migration”. The “E protein binding in cell lysates” value [4] was “small increase in E protein binding”, the half-life ([5]; male, BALB/c, mouse, eye, ip, 30 mg/kg) was 3.7 h and the “maximum concentration in the eye” value ([5]; mice, i.p. 30 mg/kg, after 30 min) was ~ 4 ng/eye. The IC50 [6] was 26.7 µM, the “interaction with E47 (CD)” value [7] was “no evidence of an interaction” and the “effect on Id3 secondary structure (CD)” value [8] was “small but reproducible effect”. For the same compound, the “Cyclin D1 levels” value [9] was “reduction in Cyclin D1 levels”, the “cell viability (MTT)” value ([10]; HCT116, 40 μM, 24 hours) was “reduced cell viability” and the IC50 ([10]; Homo sapiens, HCT-116, 24 h) was 22.3 µM. For the same compound, the cell cycle effect [11] was “G0/G1 growth arrest”, the “vascular branching (nodes, junctions, meshes, total branching length)” value [12] was “significantly impaired in a dose-dependent manner” and the “effect on Id1 crystals” value [13] was “the crystals melted”.
